The values below come from publication PMC6437634 (Acta Pharmaceutica Sinica. B, 2018).

As usually defined, the IC50 is the midpoint of a concentration-inhibition curve. A low value points to inhibition by little substance. As usually defined, the microsomal CLint is the capacity of the preparation to metabolise the compound, expressed as a volume cleared per time. What is called inhibition is the change of the read-out against control, counted positive when it falls.

One data set deals with FGFR1 kinase (Homo sapiens, UniProt P11362). Briefly: ELISA kinase assay FGFR1. The class given is biochemical.
Chain of FGFR1 kinase (P11362 22-822): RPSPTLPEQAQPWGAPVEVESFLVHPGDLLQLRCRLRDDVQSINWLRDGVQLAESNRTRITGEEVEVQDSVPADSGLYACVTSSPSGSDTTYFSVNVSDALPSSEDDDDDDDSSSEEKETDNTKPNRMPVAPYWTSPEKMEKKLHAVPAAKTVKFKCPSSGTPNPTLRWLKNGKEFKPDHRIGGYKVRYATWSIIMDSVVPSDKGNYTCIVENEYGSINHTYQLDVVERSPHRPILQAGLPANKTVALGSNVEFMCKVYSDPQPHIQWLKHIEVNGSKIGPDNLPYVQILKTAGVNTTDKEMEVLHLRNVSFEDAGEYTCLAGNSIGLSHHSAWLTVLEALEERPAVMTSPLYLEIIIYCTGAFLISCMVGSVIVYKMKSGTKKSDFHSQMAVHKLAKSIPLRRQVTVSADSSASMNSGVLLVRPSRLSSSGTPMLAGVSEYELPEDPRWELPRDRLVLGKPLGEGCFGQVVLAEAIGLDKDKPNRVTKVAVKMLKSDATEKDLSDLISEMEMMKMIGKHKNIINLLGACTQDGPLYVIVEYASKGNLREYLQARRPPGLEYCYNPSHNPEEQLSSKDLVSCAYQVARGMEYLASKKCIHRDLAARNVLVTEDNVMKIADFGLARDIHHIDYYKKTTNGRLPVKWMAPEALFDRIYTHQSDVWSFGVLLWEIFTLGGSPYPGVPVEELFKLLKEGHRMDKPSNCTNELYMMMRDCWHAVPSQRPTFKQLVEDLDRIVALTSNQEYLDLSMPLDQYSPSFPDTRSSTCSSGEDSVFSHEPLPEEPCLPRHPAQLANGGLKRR
Data set [1] is described as follows: In vitro metabolic stability, human liver microsomal intrinsic clearance. The class given is in vitro ADME. The note with it: liver microsomes, pH 7.4. In a few lines: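 Human liver microsomes (0.5 mg/mL) were preincubated 5 min at 37 °C with 1 μmol/L test compound in 0.1 mol/L phosphate buffer pH 7.4 with EDTA and MgCl2. NADPH started the reaction. Samples taken at 0, 5, 10 and 30 min at 37 °C were quenched with equal-volume cold acetonitrile and centrifuged. Remaining parent compound was quantified by LC–MS/MS.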
For orientation: Liver microsomes are vesicles of endoplasmic reticulum, rich in cytochrome P450 enzymes.

The next data set deals with CYP3A4 (Homo sapiens, UniProt P08684). Briefly: CYPs direct inhibition CYP3A4. The class given is in vitro ADME. The note with it: liver microsomes, pH 7.4.
Chain of CYP3A4 (P08684 whole entry): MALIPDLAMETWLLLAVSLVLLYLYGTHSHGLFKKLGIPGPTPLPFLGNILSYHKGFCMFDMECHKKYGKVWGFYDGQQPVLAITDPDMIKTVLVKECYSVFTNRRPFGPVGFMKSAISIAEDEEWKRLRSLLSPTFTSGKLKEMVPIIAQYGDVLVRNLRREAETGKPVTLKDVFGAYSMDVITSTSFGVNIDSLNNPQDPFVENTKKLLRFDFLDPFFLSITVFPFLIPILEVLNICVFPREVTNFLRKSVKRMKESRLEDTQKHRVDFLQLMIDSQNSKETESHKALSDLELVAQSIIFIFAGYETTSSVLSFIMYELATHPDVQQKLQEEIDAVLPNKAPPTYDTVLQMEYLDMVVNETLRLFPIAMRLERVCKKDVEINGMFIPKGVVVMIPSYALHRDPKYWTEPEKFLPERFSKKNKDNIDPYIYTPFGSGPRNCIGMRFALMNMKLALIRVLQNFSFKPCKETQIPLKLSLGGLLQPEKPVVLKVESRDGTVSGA
The next data set concerns CYPs. Description: CYP time-dependent inhibition. The note with it: kobs lower than 200 (10^-4/min) considered no TDI inhibition. The class given is in vitro ADME, human.

On to `COc1cc(CCc2cnc3ccn(S(=O)(=O)c4ccccc4)c3n2)cc(OC)c1` [Compound 5, 3-(3,5-Dimethoxyphenethyl)-5-(phenylsulfonyl)-5H-pyrrolo[2,3-b]pyrazine], for which the FGFR1 inhibition ratio result on FGFR1 kinase (at 0.1 μmol/L) is “about 75%”.
Consider `COc1cc(OC)c(Cl)c(CCc2cnc3ccn(S(=O)(=O)c4ccccc4)c3n2)c1Cl` [Compound 7, 3-(2,6-Dichloro-3,5-dimethoxyphenethyl)-5-(phenylsulfonyl)-5H-pyrrolo[2,3-b]pyrazine], for which inhibition against FGFR1 kinase was half-maximal at 14 nM (IC50).
The molecule `COc1cc(CCc2cnc3ccn(S(=O)(=O)c4c[nH]cn4)c3n2)cc(OC)c1` [Compound 12, 5-((1H-Imidazol-4-yl)sulfonyl)-3-(3,5-dimethoxyphenethyl)-5H-pyrrolo[2,3-b]pyrazine] gave a microsomal CLint at 1 μmol/L in data set [1] of 38 µL/min/mg. Also, the inhibition at 20 min, 10 μmol/L on CYP3A4 is 96%. In addition, the “TDI (time-dependent inhibition), CYPs affected” value in the data set with CYPs is “No inhibition”.
`COc1cc(CCc2cnc3ccn(S(=O)(=O)c4cn(C)cn4)c3n2)cc(OC)c1` [Compound 20]: the “FGFR1 enzymatic inhibitory activity (in words)” value at FGFR1 kinase is given as “single digit nanomolar activity”. In addition, the microsomal CLint at 1 μmol/L in data set [1] stood at 212 µL/min/mg. For the same molecule, the inhibition at 20 min, 10 μmol/L at CYP3A4 came out at 88%.
With `COc1cc(OC)c(Cl)c(CCc2cnc3ccn(S(=O)(=O)c4c[nH]cn4)c3n2)c1Cl` [Compound 29], the “FGFR1 enzymatic inhibitory activity (in words)” value on FGFR1 kinase was “picomolar range”. This molecule also had an intrinsic clearance (microsomal CLint) at 1 μmol/L in data set [1] of 50 µL/min/mg. Also, the inhibition at 20 min, 10 μmol/L against CYP3A4 worked out at 90%. For the same molecule, in the data set on CYPs, the “TDI (time-dependent inhibition), CYPs affected” value is recorded as “No inhibition”.
`CCOc1cccc(CCc2cnc3ccn(S(=O)(=O)c4cn(C)cn4)c3n2)c1` [Compound 30, 3-(3-Ethoxyphenethyl)-5-((1-methyl-1H-imidazol-4-yl)sulfonyl)-5H-pyrrolo[2,3-b]pyrazine]: the “FGFR1 enzymatic inhibitory activity (in words)” value on FGFR1 kinase is recorded as “decreased dramatically”.
Take `COc1cc(CCc2cnc3ccn(S(=O)(=O)c4cn(C)cn4)c3n2)c(F)c(OC)c1` [Compound 32, 3-(2-Fluoro-3,5-dimethoxyphenethyl)-5-((1-methyl-1H-imidazol-4-yl)sulfonyl)-5H-pyrrolo[2,3-b]pyrazine]: at FGFR1 kinase, the half-inhibitory concentration (IC50) amounted to 0.4 nM.
For the molecule `COc1cc(CCc2cnc3ccn(S(=O)(=O)c4cn(CCF)cn4)c3n2)c(F)c(OC)c1` [Compound 33, 3-(2-Fluoro-3,5-dimethoxyphenethyl)-5-((1-(2-fluoroethyl)-1H-imidazol-4-yl)sulfonyl)-5H-pyrrolo[2,3-b]pyrazine], the “FGFR1 enzymatic inhibitory activity (in words)” value at FGFR1 kinase is “equipotent enzymatic activity as compound 32”.
Turning to `COc1cc(OC)c(F)c(/C=C/c2cnc3ccn(S(=O)(=O)c4cn(C)cn4)c3n2)c1F` [Compound 34, (E)-3-(2,6-Difluoro-3,5-dimethoxystyryl)-5-((1-methyl-1H-imidazol-4-yl)sulfonyl)-5H-pyrrolo[2,3-b]pyrazine], on FGFR1 kinase, the “FGFR1 enzymatic inhibitory activity (in words)” value is recorded as “equipotent enzymatic activity as compound 32”.
